Results published in ChEMBL document CHEMBL3526049 (Drug Metab Dispos, 2012).

What was measured:
[1] = test system: Brain; assay: Drug uptake in MDR1A knockout Sprague-Dawley rat brain at 1 mg/kg, iv; type: ADME, organism-based; design: dose 1 mg/kg, route intravenous; conditions: in vivo
[2] = test system: Liver; assay: Drug uptake in MDR1A knockout Sprague-Dawley rat liver at 1 mg/kg, iv; type: ADME, organism-based; design: dose 1 mg/kg, route intravenous; conditions: in vivo
[3] = test system: Kidney; assay: Drug uptake in MDR1A knockout Sprague-Dawley rat kidney at 1 mg/kg, iv; type: ADME, organism-based; design: dose 1 mg/kg, route intravenous; conditions: in vivo
[4] = test system: Brain; assay: Drug uptake in BCRP knockout Sprague-Dawley rat brain at 1 mg/kg, iv; type: ADME, organism-based; design: dose 1 mg/kg, route intravenous; conditions: in vivo
[5] = test system: Liver; assay: Drug uptake in BCRP knockout Sprague-Dawley rat liver at 1 mg/kg, iv; type: ADME, organism-based; design: dose 1 mg/kg, route intravenous; conditions: in vivo
[6] = test system: Kidney; assay: Drug uptake in BCRP knockout Sprague-Dawley rat kidney at 1 mg/kg, iv; type: ADME, organism-based; design: dose 1 mg/kg, route intravenous; conditions: in vivo
[7] = Drug excretion in bile duct-cannulated BCRP knockout Sprague-Dawley rat bile at 1 mg/kg, iv up to 24 hrs; type: ADME, organism-based; design: dose 1 mg/kg, route intravenous; conditions: read-out: Drug excretion
Method in brief: (§1)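 Male Sprague-Dawley rats with bile-duct and femoral cannulation, housed in metabolism cages. Given an IV bolus of 1 mg/kg in 2 ml/kg 50% Cremophor EL in ethanol. Urine, bile and feces collected in toto 0–24 h, with cage wash at 24 h. Amounts quantified by LC-MS/MS and expressed as % of dose; n=6–12.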

[8] = Drug excretion in bile duct-cannulated MRP2 knockout Sprague-Dawley rat bile at 1 mg/kg, iv up to 24 hrs; type: ADME, organism-based; design: dose 1 mg/kg, route intravenous; conditions: read-out: Drug excretion; method in brief: as §1
[9] = Drug excretion in bile duct-cannulated wild-type Sprague-Dawley rat urine at 1 mg/kg, iv up to 24 hrs; type: ADME, organism-based; design: dose 1 mg/kg, route intravenous; conditions: read-out: Drug excretion; method in brief: as §1
[10] = Drug excretion in bile duct-cannulated MDR1A knockout Sprague-Dawley rat urine at 1 mg/kg, iv up to 24 hrs; type: ADME, organism-based; design: dose 1 mg/kg, route intravenous; conditions: read-out: Drug excretion
Method in brief: (§2)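 Male Sprague-Dawley Mdr1a knockout rats with bile duct and femoral cannulas, housed in metabolism cages. […] Urine, bile and feces were collected in total over 0–24 h, and cage wash was taken at 24 h.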

[11] = Drug excretion in bile duct-cannulated BCRP knockout Sprague-Dawley rat urine at 1 mg/kg, iv up to 24 hrs; type: ADME, organism-based; design: dose 1 mg/kg, route intravenous; conditions: read-out: Drug excretion; method in brief: as §1
[12] = Drug excretion in bile duct-cannulated MRP2 knockout Sprague-Dawley rat urine at 1 mg/kg, iv up to 24 hrs; type: ADME, organism-based; design: dose 1 mg/kg, route intravenous; conditions: read-out: Drug excretion; method in brief: as §1
[13] = Drug excretion in bile duct-cannulated MDR1A knockout Sprague-Dawley rat bile at 1 mg/kg, iv up to 24 hrs; type: ADME, organism-based; design: dose 1 mg/kg, route intravenous; conditions: read-out: Drug excretion; method in brief: as §2
[14] = Volume of distribution at steady state in MDR1A knockout Sprague-Dawley rat at 1 mg/kg, iv by LC-MS/MS analysis; type: ADME, organism-based; design: dose 1 mg/kg, route intravenous; conditions: in vivo, read-out: Vdss
Method in brief: (§3)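 Male Sprague-Dawley rats (knockout or wild type matched for age and weight), femoral artery and vein cannulated, at least 2 days recovery. Crossover design: IV bolus 1 mg/kg on day 0 (saline with 0.2 M equivalents HCl), oral gavage 10 mg/kg on day 3 (water with 0.2 M equivalents HCl). Arterial plasma sampled to 24 h (Mdr1a oral arm to 4 h). Analysed by LC-MS/MS and noncompartmental analysis.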

[15] = Volume of distribution at steady state in wild-type Sprague-Dawley rat at 1 mg/kg, iv by LC-MS/MS analysis; type: ADME, organism-based; design: dose 1 mg/kg, route intravenous; conditions: in vivo, read-out: Vdss; method in brief: as §3
[16] = Volume of distribution at steady state in BCRP knockout Sprague-Dawley rat at 1 mg/kg, iv by LC-MS/MS analysis; type: ADME, organism-based; design: dose 1 mg/kg, route intravenous; conditions: in vivo, read-out: Vdss; method in brief: as §3
[17] = test system: Rattus norvegicus; assay: Clearance in MRP2 knockout Sprague-Dawley rat at 1 mg/kg, iv by LC-MS/MS analysis; conditions: in vivo
[18] = Clearance in BCRP knockout Sprague-Dawley rat at 1 mg/kg, iv by LC-MS/MS analysis; conditions: in vivo
[19] = Clearance in MDR1A knockout Sprague-Dawley rat at 1 mg/kg, iv by LC-MS/MS analysis; conditions: in vivo
[20] = Clearance in wild-type Sprague-Dawley rat at 1 mg/kg, iv by LC-MS/MS analysis; conditions: in vivo
[21] = AUC (infinity) in wild-type Sprague-Dawley rat at 1 mg/kg, iv by LC-MS/MS analysis; type: ADME, organism-based; design: time infinity, dose 1 mg/kg, route intravenous; conditions: plasma
[22] = AUC (infinity) in MDR1A knockout Sprague-Dawley rat at 1 mg/kg, iv by LC-MS/MS analysis; type: ADME, organism-based; design: time infinity, dose 1 mg/kg, route intravenous; conditions: plasma
[23] = AUC (infinity) in BCRP knockout Sprague-Dawley rat at 1 mg/kg, iv by LC-MS/MS analysis; type: ADME, organism-based; design: time infinity, dose 1 mg/kg, route intravenous; conditions: plasma
[24] = test system: Rattus norvegicus; assay: AUC (infinity) in MRP2 knockout Sprague-Dawley rat at 1 mg/kg, iv by LC-MS/MS analysis; type: ADME, organism-based, Plasma; design: time infinity, dose 1 mg/kg, route intravenous; conditions: in vivo
[25] = Half life in wild-type Sprague-Dawley rat at 1 mg/kg, iv by LC-MS/MS analysis; type: ADME, organism-based; design: dose 1 mg/kg, route intravenous; conditions: in vivo; method in brief: as §3
[26] = Half life in MDR1A knockout Sprague-Dawley rat at 1 mg/kg, iv by LC-MS/MS analysis; type: ADME, organism-based; design: dose 1 mg/kg, route intravenous; conditions: in vivo; method in brief: as §3
[27] = Half life in BCRP knockout Sprague-Dawley rat at 1 mg/kg, iv by LC-MS/MS analysis; type: ADME, organism-based; design: dose 1 mg/kg, route intravenous; conditions: in vivo; method in brief: as §3

For `CC(=O)O[C@H]1C(=O)[C@@]2(C)[C@H]([C@H](OC(=O)c3ccccc3)[C@]3(O)C[C@H](OC(=O)[C@H](O)[C@@H](NC(=O)c4ccccc4)c4ccccc4)C(C)=C1C3(C)C)[C@]1(OC(C)=O)CO[C@@H]1C[C@@H]2O` [PACLITAXEL], the Drug uptake [1] was “Active”, the Drug uptake [2] was “Active” and the Drug uptake [3] was “Active”. The Drug uptake [4] was “Active”, the Drug uptake [5] was “Active” and the Drug uptake [6] was “Active”. For the same compound, the dose excreted at 24 h [7] was 0.1%, the dose excreted at 24 h [8] was 0.2% and the dose excreted at 24 h [9] was 3.1%. The dose excreted at 24 h [10] was 0.14%, the dose excreted at 24 h [11] was 2% and the dose excreted at 24 h [12] was 4.5%. It also gave a dose excreted at 24 h [13] of 0%, a Vd [14] of 38.1 L/kg and a Vd [15] of 30.3 L/kg. For the same compound, the Vd [16] was 29.1 L/kg, the CL [17] was 152 mL/min/kg and the clearance [18] was 102 mL/min/kg. The clearance [19] was 66.7 mL/min/kg, the clearance [20] was 112 mL/min/kg and the AUC(0-inf) [21] was 172 ng·h/mL. It also gave an AUC(0-inf) [22] of 303 ng·h/mL, an AUC(0-inf) [23] of 171 ng·h/mL and an AUC [24] of 375 ng·h/mL. It also gave a half-life [25] of 7.2 h, a half-life [26] of 12.2 h and a half-life [27] of 6.4 h.
